Measured values as given in ChEMBL document CHEMBL1136421, “New tetrahydrobenzindoles as potent and selective 5-HT(7) antagonists with increased In vitro metabolic stability” (Bioorg Med Chem Lett, 2003).

What was measured:
[1] = biological target: T1, 5-hydroxytryptamine receptor 7 (Homo sapiens, UniProt P34969); assay: Ability to displace the radioligand [3H]5-carboximidotryptamine ([3H]-5-CT) from cloned human 5-hydroxytryptamine 7 receptor expressed in COS-7 cells; format: cell-based
Summary of the method: (§1)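 Displacement of [3H]5-CT from cloned human 5-HT7 receptor expressed in COS-7 cells. Affinity reported as pKi, given as mean ± SE of 8–12 values.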

[2] = biological target: T2, Serotonin 2 (5-HT2) receptor (Rattus norvegicus, UniProt P30994+P08909+P14842); assay: Binding affinity towards 5-hydroxytryptamine 2 receptor by the displacement of [3H]ketanserin in rat cerebral cortex membrane; format: cell membranes
Summary of the method: (§2)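 Displacement of [3H]ketanserin from rat cerebral cortex membranes at the 5-HT2 site. Affinity reported as pKi, given as mean ± SE of 8–12 values.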

[3] = biological target: 5-hydroxytryptamine receptor 6 (Homo sapiens, UniProt P50406); assay: Binding affinity towards human recombinant 5-hydroxytryptamine 6 receptor by the displacement of [3H]-5-CT]
[4] = biological target: T1, 5-hydroxytryptamine receptor 7; assay: Binding affinity towards 5-HT7 receptor by the displacement of [3H]-5-CT] in human recombinant receptors in mammalian cell; summary of the method: as §1
[5] = biological target: T3, 5-hydroxytryptamine receptor 1A (Homo sapiens, UniProt P08908); assay: Binding affinity towards 5-HT1A receptor by the displacement of [3H]-8-OH-DPAT] in human recombinant receptors in mammalian cell
T3 sequence (P08908 whole entry): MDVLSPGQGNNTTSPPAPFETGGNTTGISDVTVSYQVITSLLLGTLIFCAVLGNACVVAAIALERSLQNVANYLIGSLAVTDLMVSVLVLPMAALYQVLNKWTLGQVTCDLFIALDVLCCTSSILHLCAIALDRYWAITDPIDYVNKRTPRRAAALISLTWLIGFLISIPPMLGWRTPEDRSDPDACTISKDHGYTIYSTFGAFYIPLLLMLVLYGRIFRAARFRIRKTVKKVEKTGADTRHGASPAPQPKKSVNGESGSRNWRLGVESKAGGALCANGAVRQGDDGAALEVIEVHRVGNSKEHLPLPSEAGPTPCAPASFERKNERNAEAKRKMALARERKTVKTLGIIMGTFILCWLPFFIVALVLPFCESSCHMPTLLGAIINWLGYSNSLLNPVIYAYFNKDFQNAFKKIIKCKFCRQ
Summary of the method: (§3)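 Radioligand displacement binding at the named receptor preparation. Affinity reported as pKi, given as mean ± SE of 8–12 values.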

[6] = biological target: 5-hydroxytryptamine receptor 4 (Cavia porcellus, UniProt O70528); assay: Binding affinity towards 5-HT4 receptor by the displacement of [3H]GR-113808 in guinea-pig striatum; format: tissue-based; summary of the method: as §3
[7] = biological target: Serotonin 3 (5-HT3) receptor; assay: Binding affinity towards 5-HT3 receptor by the displacement of [3H]GR-65630] in human recombinant receptors in mammalian cell; format: protein-complex assay; summary of the method: as §3
[8] = biological target: T4, 5-hydroxytryptamine receptor 2C (Homo sapiens, UniProt P28335); assay: Binding affinity towards 5-HT2C receptor by the displacement of [3H]mesulergine] in human recombinant receptors in mammalian cell; summary of the method: as §3
T4 sequence (P28335 whole entry): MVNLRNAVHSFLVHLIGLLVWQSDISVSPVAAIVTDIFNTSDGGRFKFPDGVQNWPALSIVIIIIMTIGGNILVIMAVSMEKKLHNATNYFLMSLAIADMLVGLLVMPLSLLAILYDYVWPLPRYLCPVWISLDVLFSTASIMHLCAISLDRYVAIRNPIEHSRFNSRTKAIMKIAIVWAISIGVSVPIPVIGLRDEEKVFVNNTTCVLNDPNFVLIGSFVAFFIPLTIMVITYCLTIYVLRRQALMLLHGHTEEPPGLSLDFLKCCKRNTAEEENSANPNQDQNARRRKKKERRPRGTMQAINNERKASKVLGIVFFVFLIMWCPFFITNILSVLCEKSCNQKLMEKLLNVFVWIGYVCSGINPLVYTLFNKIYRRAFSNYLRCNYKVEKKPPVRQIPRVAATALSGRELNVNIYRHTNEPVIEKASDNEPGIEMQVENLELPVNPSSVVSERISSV

[9] = biological target: 5-hydroxytryptamine receptor 1B (Homo sapiens, UniProt P28222); assay: Binding affinity towards 5-HT1B receptor by the displacement of [3H][…]] in human recombinant receptors in mammalian cell
[10] = biological target: T2, Serotonin 2 (5-HT2) receptor; assay: Binding affinity towards 5-HT2 receptor by the displacement of [3H]-ketanserin] in rat cerebral cortex; format: tissue-based; summary of the method: as §2

T1 sequence (P34969 whole entry): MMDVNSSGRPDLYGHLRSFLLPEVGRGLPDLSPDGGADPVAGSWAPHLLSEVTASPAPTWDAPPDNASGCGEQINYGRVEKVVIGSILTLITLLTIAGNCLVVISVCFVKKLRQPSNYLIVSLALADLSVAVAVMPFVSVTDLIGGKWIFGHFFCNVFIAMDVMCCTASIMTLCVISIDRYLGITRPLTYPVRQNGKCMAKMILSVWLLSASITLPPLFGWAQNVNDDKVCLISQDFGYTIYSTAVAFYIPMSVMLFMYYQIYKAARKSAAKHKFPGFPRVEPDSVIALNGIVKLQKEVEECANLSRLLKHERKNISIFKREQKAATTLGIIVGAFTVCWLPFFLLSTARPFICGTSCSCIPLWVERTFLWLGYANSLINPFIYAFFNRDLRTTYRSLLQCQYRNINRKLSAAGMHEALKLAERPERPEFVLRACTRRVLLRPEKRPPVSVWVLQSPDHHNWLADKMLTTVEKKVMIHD
Chain of 5-hydroxytryptamine receptor 1B (P28222 whole entry): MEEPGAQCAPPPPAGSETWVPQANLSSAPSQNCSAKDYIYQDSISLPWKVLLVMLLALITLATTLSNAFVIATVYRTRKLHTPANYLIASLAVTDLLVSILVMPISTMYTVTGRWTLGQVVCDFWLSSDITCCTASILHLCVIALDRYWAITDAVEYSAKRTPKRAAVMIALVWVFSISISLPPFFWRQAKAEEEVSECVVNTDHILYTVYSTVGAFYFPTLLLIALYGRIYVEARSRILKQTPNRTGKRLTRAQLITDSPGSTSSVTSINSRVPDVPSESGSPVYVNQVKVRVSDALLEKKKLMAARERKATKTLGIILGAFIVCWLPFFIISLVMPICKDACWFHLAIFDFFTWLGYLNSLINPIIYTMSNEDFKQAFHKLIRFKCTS
Chain of 5-hydroxytryptamine receptor 4 (O70528 whole entry): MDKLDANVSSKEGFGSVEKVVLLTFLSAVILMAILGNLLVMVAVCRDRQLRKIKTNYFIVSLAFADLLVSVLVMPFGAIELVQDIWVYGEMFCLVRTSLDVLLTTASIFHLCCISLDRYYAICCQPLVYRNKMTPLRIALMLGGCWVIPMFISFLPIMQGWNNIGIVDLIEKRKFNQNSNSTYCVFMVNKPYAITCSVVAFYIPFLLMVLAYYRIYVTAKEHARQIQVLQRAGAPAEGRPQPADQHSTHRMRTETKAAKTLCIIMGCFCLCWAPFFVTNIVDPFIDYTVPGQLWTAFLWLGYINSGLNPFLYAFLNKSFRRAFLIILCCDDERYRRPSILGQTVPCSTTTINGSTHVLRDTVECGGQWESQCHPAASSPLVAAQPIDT
Chain of 5-hydroxytryptamine receptor 6 (P50406 whole entry): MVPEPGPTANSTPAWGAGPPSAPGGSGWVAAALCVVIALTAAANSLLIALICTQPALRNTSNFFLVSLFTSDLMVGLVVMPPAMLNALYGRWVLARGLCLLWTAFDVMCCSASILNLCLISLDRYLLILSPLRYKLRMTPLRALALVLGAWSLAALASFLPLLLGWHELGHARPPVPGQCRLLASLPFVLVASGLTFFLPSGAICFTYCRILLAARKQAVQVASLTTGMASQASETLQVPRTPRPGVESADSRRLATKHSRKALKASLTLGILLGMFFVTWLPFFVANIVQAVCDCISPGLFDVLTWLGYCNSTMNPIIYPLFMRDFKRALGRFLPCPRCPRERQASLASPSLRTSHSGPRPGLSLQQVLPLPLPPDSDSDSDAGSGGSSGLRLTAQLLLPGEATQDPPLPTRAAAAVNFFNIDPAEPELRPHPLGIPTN

Compound: O=C1Nc2ccc(Cl)c3c2C1(CCCCN1CC=C(c2ccccc2)CC1)CCC3 (stereo not given)
- Ki [1]: 5.01 nM
- Log Ki [2]: > -6.5

Compound: O=C1Nc2ccc(Cl)c3c2C1(CCCCN1CC=C(c2ccc(Cl)cc2)CC1)CCC3 (stereo not given)
- Ki [3]: > 1000 nM
- Ki [4]: 7.24 nM
- Ki [5]: 316 nM
- Ki [1]: 7.24 nM
- Ki [6]: > 1000 nM
- Log Ki [7]: > -6
- Ki [8]: > 1000 nM
- Ki [9]: > 1000 nM
- Log Ki [10]: > -6
- Log Ki [2]: > -6

Compound: O=C1Nc2cccc3c2C1(CCCCN1CC=C(c2ccc(F)cc2)CC1)CCC3 (stereo not given)
- Log Ki [2]: > -7.18

Compound: O=C1Nc2ccc(Cl)c3c2C1(CCCCN1CC=C(c2ccc(F)cc2)CC1)CCC3 (stereo not given)
- Ki [1]: 2.04 nM
- Log Ki [2]: > -6.64
